ChEMBL document CHEMBL1140566, “Discovery of novel isoxazolines as anti-tuberculosis agents” (Bioorg Med Chem Lett, 2007)
Converted amounts (≈) assume the structure as drawn.

Legend:
[1] = system: Mycobacterium tuberculosis; test: Antituberculosis activity against Mycobacterium tuberculosis by microbroth dilution method; format: functional
Summary of the method: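 M. tuberculosis susceptibility was measured by microbroth dilution and reported as MIC90 in μg/mL.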

[2] = system: Mycobacterium tuberculosis; test: Antituberculosis activity in Mycobacterium tuberculosis infected rat assessed as reduction of colony formation; format: functional
[3] = Stability in rat liver microsomes after 90 mins; format: ADME, Microsome; conditions: read-out: Stability
Summary of the method: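 Compounds were incubated with pooled rat liver microsomes and loss of parent was monitored. Intact parent was quantified by LC-MS/MS and reported as % remaining at 90 min.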

[4] = Solubility at pH 6.0 by shake-flask method; format: physicochemical; conditions: buffer
Summary of the method: (§1)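 Aqueous solubility was determined by a miniaturized shake-flask method at pH 6.0 and at pH 7.4, reported in mg/L.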

[5] = Solubility at pH 7.4 by shake-flask method; format: physicochemical; conditions: buffer; summary of the method: as §1
[6] = Protein binding in rat; format: ADME, organism-based; conditions: plasma, read-out: PB (converted)
Summary of the method: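 Plasma protein binding was measured by equilibrium dialysis in RED devices and reported as percent bound.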

[7] = Bioavailability in rat at 100 mg/kg, po; format: ADME, organism-based; conditions: in vivo
Summary of the method: (§2)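 Rats were given single doses at 10 mg/kg intravenously or 100 mg/kg orally. Half-life, AUC to infinity (μg·hr/L), volume of distribution (L/kg) and clearance (L/hr/kg) were derived for each route. Oral bioavailability was calculated relative to the IV dose.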

[8] = Half life in rat at 100 mg/kg, po; format: ADME, organism-based; design: dose 100 mg/kg, route oral; conditions: in vivo; summary of the method: as §2
[9] = AUC (0 to infinity) in rat at 10 mg/kg, iv; format: ADME, organism-based; design: time infinity, dose 10 mg/kg, route intravenous; conditions: plasma; summary of the method: as §2
[10] = Clearance in rat at 100 mg/kg, po; format: ADME, organism-based; design: dose 100 mg/kg, route oral; conditions: in vivo; summary of the method: as §2
[11] = AUC (0 to infinity) in rat at […]; format: ADME, organism-based; design: time infinity; conditions: plasma
[12] = Volume of distribution in rat at 10 mg/kg, iv; format: ADME, organism-based; design: dose 10 mg/kg, route intravenous; conditions: in vivo; summary of the method: as §2
[13] = Clearance in rat at 10 mg/kg, iv; format: ADME, organism-based; design: dose 10 mg/kg, route intravenous; conditions: in vivo; summary of the method: as §2
[14] = system: Rattus norvegicus; test: Volume of distribution in rat at 100 mg/kg, po; format: ADME, organism-based; design: dose 100 mg/kg, route oral; conditions: in vivo; summary of the method: as §2
[15] = Half life in rat at 10 mg/kg, iv; format: ADME, organism-based; design: dose 10 mg/kg, route intravenous; conditions: in vivo; summary of the method: as §2

Row | SMILES | MIC90 [1] [ng/mL] | Log10 cfu [2] | remaining at 1.5 h [3] [%] | solubility thermodynamic [4] [µg/mL] | fraction unbound [6] | other results
1 | c1ccc(CN2CCN(c3ccc(C4CC(c5ccccn5)=NO4)cc3)CC2)cc1 (stereo not given) | > 200000 |  |  |  |  | 
2 | NNC(=O)c1ccncc1 [ISONIAZID] | 25 (≈ 0.182 µM) | 3.98 |  |  |  | 
3 | O=[N+]([O-])c1ccc(C2=NOC(c3ccc(N4CCCCC4)cc3)C2)o1 (stereo not given) | 1.56 (≈ 0.00457 µM) |  | 6 | 0.017 (≈ 0.0498 µM) | 0.012 | Solubility [5]: 0.014 µg/mL (≈ 0.041 µM)
4 | O=[N+]([O-])c1ccc(C2=NOC(c3ccc(N4CCN(Cc5ccccc5)CC4)cc3)C2)o1 (stereo not given) | 0.05 (≈ 0.000116 µM) | 0.64 | 31 | 3.34 (≈ 7.72 µM) | 0.001 | bioavailability [7]: 34.5%; half-life [8]: 4.2 h; AUC(0-inf) [9]: 19100 ng·h/mL; CL/F [10]: 26.3 mL/min/kg; AUC(0-inf) [11]: 65900 ng·h/mL; Vd [12]: 2 L/kg; clearance [13]: 8.83 mL/min/kg; solubility thermodynamic [5]: 0.236 µg/mL (≈ 0.546 µM); Vd [14]: 9.3 L/kg; half-life [15]: 2.6 h
5 | O=[N+]([O-])c1ccc(C2=NOC(c3ccc(N4CCN(Cc5ccccc5)CC4)cc3)C2)cc1 (stereo not given) | > 200000 |  |  |  |  | 
6 | CC(C)(C)OC(=O)N1CCN(c2ccc(C3CC(c4ccc([N+](=O)[O-])o4)=NO3)cc2)CC1 (stereo not given) | 0.1 (≈ 0.000226 µM) |  |  |  |  | 
7 | CCOC(=O)N1CCN(c2ccc(C3CC(c4ccc([N+](=O)[O-])o4)=NO3)cc2)CC1 (stereo not given) | 0.1 (≈ 0.000241 µM) | 0.59 | 12 | 4 (≈ 9.65 µM) | 0.01 | solubility thermodynamic [5]: 3.6 µg/mL (≈ 8.69 µM)
8 | CCCC1=NOC(c2ccc(N3CCN(Cc4ccccc4)CC3)cc2)C1 (stereo not given) | > 200000 |  |  |  |  | 
9 | CC(C)NC(=O)N1CCN(c2ccc(C3CC(c4ccc([N+](=O)[O-])o4)=NO3)cc2)CC1 (stereo not given) | 0.2 (≈ 0.000468 µM) | 0.83 | 26 | 27.7 (≈ 64.8 µM) | 0.027 | solubility thermodynamic [5]: 20 µg/mL (≈ 46.8 µM)
10 | c1ccc(CN2CCN(c3ccc(C4CC(c5ccncc5)=NO4)cc3)CC2)cc1 (stereo not given) | 50000 (≈ 125 µM) |  |  |  |  | 
11 | CCOC(=O)C1=NOC(c2ccc(N3CCN(Cc4ccccc4)CC3)cc2)C1 (stereo not given) | 1560 (≈ 3.96 µM) |  |  |  |  | 
